The source of these data is publication PMC12235443 (RSC Chemical Biology, 2025).

Square brackets hold non-standard residues; d marks the D form. Peptide text beside a SMILES is read from it. 2Nal = N[C@@H](Cc1ccc2ccccc2c1)C(=O)O

Assay [1] has as its target iCP-PA28-activated complex (Homo sapiens, UniProt P28062). Description: LC-MS hydrolysis of dialanine substrates by iCP-PA28-activated complex. The class given is biochemical. Conditions: 25 µM substrate, iCP + 7.5X PA28, 4 hours, triplicate, Fig. 3B. Summed up: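 Purified human iCP, activated with PA28, incubated with 25 μM test substrate for 4 hours. Each substrate is a modified recognition sequence joined to a constant dialanine cargo, with expected cleavage at the amide bond between them. Products analysed by LC-MS as percent degraded. Triplicate, mean ± standard deviation. Singly modified substrates compared with the unmodified-sequence dialanine control by t-test.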

The subject of another assay is iCP over sCP. Description: Selectivity index, mean iCP percent degraded over sCP percent degraded. The class given is biochemical.

`CSCC[C@H](NC(=O)[C@@H](NC(=O)[C@H](C)N)[C@@H](C)O)C(=O)N[C@@H](Cc1ccc2ccccc2c1)C(=O)N[C@@H](C)C(=O)N[C@@H](C)C(N)=O` [ATM(2-Nal)] (H-ATM[2Nal]AA-NH2): the “Hydrolysis by iCP-PA28-activated complex compared with control ATMWAA” value in assay [1] is “hydrolyzed well by the iCP”. In the assay on iCP over sCP (Fig. 3C conditions), the “Isoform selectivity for the iCP” value was “not isoform selective”.

“morph-Ala-Orn-(Met?O2)-Trp(7,Me) [mAO(Met=O2) W(7,Me)]”: the “Increase of substrate selectivity for the iCP compared with the ATMW scaffold” value in the assay on iCP over sCP (ratio of selectivity indices, analogue vs ATMWAA) is “about 3 fold”.
